Active and inactive are the calls of the source. No cut-off for these calls is given here.
Key:
[1] = system: Radical scavenging activity; test: Antioxidant activity assessed as reduction of DPPH radical generation at 50 uM incubated for 20 mins at room temperature; type: functional; set-up: scale not given: the % may be the effect or the level left
Method in brief: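 DPPH radical interaction in ethanol, compound final 50 µM (equimolar with DPPH); ethanol as control. Absorbance at 517 nm read after 20 min at room temperature.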

[2] = system: Glycine max; test: Inhibition of soybean lipoxygenase using sodium linoleate substrate at 100 uM
Method in brief: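 Soybean lipoxygenase (0.2 mL of 1/9 × 10^-4 w/v solution in saline) incubated at room temperature with compound in ethanol and sodium linoleate 100 µM. Conversion to 13-hydroperoxylinoleic acid recorded at 234 nm, compared against caffeic acid 600 µM as standard inhibitor.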

[3] = Antioxidant activity assessed as inhibition of linoleic acid peroxidation at 100 uM by AAPH assay by UV spectrometry; type: functional
Method in brief: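 Linoleic acid dispersion (10 µL of 16 mM) in 0.05 M phosphate buffer pH 7.4 at 37 °C; oxidation started under air by adding 50 µL of 40 mM AAPH, with 10 µL aliquots of compound present. Conjugated diene hydroperoxide formation followed as rise in absorbance at 234 nm; blank run contained same DMSO level.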

| SMILES | inhibition [2] | Activity [1] | inhibition [3] |
| --- | --- | --- | --- |
| CC(Cc1ccc(O)c(O)c1)C(C)Cc1ccc(O)c(O)c1 (stereo not drawn) | 64% | 81% |  |
| Cc1c(C)c2c(c(C)c1O)CCC(C)(C(=O)O)O2 (stereo not drawn) |  |  | 63% |
| CCSC1=N[C@@H](C(=O)OC)[C@@H]2C(=O)N(c3ccccc3)C(=O)[C@H]12 (relative stereo) | 81% | 11% | 91% |
| COC(=O)[C@@H]1N=C(SC(C)C)[C@H]2C(=O)N(c3ccccc3)C(=O)[C@H]21 (relative stereo) | 49% | 12% | 89% |
| COC(=O)[C@@H]1N=C(SC)[C@H]2C(=O)N(c3ccccc3)C(=O)[C@H]21 (relative stereo) | 51% | 26% | 93% |
| COC(=O)[C@@H]1N=C(SCc2ccccc2)[C@H]2C(=O)N(c3ccccc3)C(=O)[C@H]21 (relative stereo) | 83% | 15% | 98% |
| COC(=O)[C@H]1N=C(SC(C)C)[C@H]2C(=O)N(c3ccccc3)C(=O)[C@H]21 (relative stereo) | 44% | 13% | 72% |
| COC(=O)[C@H]1N=C(SC)[C@H]2C(=O)N(c3ccccc3)C(=O)[C@H]21 (relative stereo) |  | 8% | 84% |
| COC(=O)[C@H]1N=C(SCc2ccccc2)[C@H]2C(=O)N(c3ccccc3)C(=O)[C@H]21 (relative stereo) | 73% | 11% | 76% |

Continued, in another order:

| inhibition [2] | SMILES | Activity [1] | inhibition [3] |
| --- | --- | --- | --- |
| 91% | CCCCSC1=N[C@@H](C(=O)OC)[C@@H]2C(=O)N(c3ccccc3)C(=O)[C@H]12 (relative stereo) | 11% | 82% |
| 56% | CCCCSC1=N[C@H](C(=O)OC)[C@@H]2C(=O)N(c3ccccc3)C(=O)[C@H]12 (relative stereo) | 7% | 89% |
| 43% | CCCSC1=N[C@@H](C(=O)OC)[C@@H]2C(=O)N(c3ccccc3)C(=O)[C@H]12 (relative stereo) | 7% | 86% |
| 39% | CCCSC1=N[C@H](C(=O)OC)[C@@H]2C(=O)N(c3ccccc3)C(=O)[C@H]12 (relative stereo) | 9% | 86% |
| 26% | CCSC1=N[C@H](C(=O)OC)[C@@H]2C(=O)N(c3ccccc3)C(=O)[C@H]12 (relative stereo) | inactive | 89% |

Reference: ChEMBL document CHEMBL2069194, “Synthesis of sulfur containing dihydro-pyrrolo derivatives and their biological evaluation as antioxidants” (Bioorg Med Chem, 2012)
